For series [1] the following is noted: general statement in the discussion, no reference given; cited from earlier work.
In series [2] the test system is rat GIPR. The note with it: cited from earlier work.
Series [3] has as its system healthy human volunteers. To be noted: cited from earlier work.
Series [4] deals with T1, mGIPR (Mus musculus, UniProt Q0P543).
T1 sequence (Q0P543 19-460): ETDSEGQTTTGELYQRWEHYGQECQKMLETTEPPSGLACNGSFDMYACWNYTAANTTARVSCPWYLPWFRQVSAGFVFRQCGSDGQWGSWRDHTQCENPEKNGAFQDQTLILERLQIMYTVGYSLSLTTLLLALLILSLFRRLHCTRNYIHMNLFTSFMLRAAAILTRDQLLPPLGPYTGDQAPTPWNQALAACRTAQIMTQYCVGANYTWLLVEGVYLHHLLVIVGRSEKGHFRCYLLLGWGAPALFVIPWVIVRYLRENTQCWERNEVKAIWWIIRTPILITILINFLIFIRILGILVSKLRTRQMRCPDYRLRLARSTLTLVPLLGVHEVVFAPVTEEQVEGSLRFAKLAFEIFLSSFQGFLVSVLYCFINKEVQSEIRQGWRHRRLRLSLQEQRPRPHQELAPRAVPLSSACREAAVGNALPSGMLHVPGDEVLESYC
Briefly: cAMP-response-element luciferase reporter gene assay, agonism at mouse GIPR. The format is cell-based. To be noted: Figure 5D. (In general: Reporter assays use an easily measured gene product as a stand-in for the process of interest.)

The target of series [5] is mouse glucagon receptor (GcgR) (Mus musculus, UniProt Q61606). Briefly: luciferase reporter gene assay, antagonism at mouse glucagon receptor. To be noted: native hormone at EC90; Figure 5. Format: cell-based.
mouse glucagon receptor (GcgR), sequence (Q61606 27-485): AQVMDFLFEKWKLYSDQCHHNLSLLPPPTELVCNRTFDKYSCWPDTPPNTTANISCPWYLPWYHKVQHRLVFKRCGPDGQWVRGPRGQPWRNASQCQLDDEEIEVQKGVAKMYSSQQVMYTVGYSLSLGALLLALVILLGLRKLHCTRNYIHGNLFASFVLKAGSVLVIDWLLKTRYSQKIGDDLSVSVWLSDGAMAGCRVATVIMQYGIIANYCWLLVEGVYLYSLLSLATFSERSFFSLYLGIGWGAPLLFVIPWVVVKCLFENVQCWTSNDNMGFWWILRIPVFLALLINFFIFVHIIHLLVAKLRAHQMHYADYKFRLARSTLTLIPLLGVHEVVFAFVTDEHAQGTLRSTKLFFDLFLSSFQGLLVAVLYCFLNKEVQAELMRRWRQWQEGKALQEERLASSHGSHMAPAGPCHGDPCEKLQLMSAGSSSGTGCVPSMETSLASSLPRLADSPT
Series [6] concerns the target T2, hGIPR (Homo sapiens, UniProt P48546).
T2 sequence (P48546 22-466): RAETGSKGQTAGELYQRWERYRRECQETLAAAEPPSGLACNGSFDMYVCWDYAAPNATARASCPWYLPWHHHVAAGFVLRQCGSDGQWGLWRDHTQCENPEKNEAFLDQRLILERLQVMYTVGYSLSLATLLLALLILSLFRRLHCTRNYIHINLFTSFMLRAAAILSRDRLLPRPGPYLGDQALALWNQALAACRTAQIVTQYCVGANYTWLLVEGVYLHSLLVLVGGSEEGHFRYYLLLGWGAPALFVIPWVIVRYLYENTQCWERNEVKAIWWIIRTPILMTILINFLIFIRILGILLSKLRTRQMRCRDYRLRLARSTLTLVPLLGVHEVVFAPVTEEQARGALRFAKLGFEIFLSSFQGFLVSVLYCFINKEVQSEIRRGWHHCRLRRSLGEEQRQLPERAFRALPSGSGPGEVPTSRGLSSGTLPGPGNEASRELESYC
Briefly: cAMP-response-element luciferase reporter gene assay, agonism at human GIPR. The format is cell-based. The note with it: Figure 5B.

Series [7] concerns DIO mice. Briefly: body weight change on chronic treatment of DIO mice. The format is in vivo, mouse.
Series [8] can be described thus: aqueous solubility and aggregation. The note with it: statement in the discussion, method not given. Format: physicochemical.
Series [9] addresses T3, mouse GLP-1R (Mus musculus, UniProt O35659).
T3 sequence (O35659 22-463): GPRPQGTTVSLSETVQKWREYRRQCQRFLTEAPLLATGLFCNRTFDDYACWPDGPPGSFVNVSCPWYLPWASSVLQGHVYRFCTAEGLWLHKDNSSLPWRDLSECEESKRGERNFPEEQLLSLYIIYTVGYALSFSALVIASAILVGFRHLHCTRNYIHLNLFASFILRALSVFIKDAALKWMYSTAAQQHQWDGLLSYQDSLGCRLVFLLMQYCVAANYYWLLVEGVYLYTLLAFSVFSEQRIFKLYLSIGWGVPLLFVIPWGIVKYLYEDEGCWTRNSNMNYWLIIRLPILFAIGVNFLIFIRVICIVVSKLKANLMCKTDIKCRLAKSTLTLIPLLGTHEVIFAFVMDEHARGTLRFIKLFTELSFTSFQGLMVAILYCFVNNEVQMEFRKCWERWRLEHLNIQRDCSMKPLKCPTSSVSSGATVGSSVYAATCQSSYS
Briefly: luciferase reporter gene assay, antagonism at mouse GLP-1R. Format: cell-based. The note with it: native hormone at EC90; Figure 5E.

The target in series [10] is T2, hGIPR. Briefly: luciferase reporter gene assay, antagonism at human GIPR. Format: cell-based. To be noted: co-incubated with native GIP at its EC50; 1% ovalbumin; Figure 5A. In outline:
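HEK293 or BHK cells overexpressing the human receptor with a CRE-linked firefly luciferase reporter were serum-deprived for 16 h. They were then incubated 5 h at 37 °C, 5% CO2 with native GIP at constant concentration plus serial dilutions of test compound. Luminescence was read after adding luciferase substrate. Each concentration was run in duplicate, and potency was fitted per experiment by non-linear three-parameter regression.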

Where two headings read alike, the source gives them in different places. No end group written: not given here.

Consider “Native, full-length GIP: native, full-length GIP”, for which, in [1], the “aggregation in liquid formulations” value is “prone to aggregation” and the aqueous solubility entry is reported as “limited aqueous solubility”.

Regarding “hGIP (3–30)-NH2: peptide-based GIPR antagonist from the literature (EGTFISDYSIAMDKIHQQDFVNWLLAQK-NH2; UniProt P09681 54-81, looked up, fragment)”, the “affinity for the rat GIPR relative to hGIPR” value in series [2] is on record as “substantially reduced affinity”. The “insulinotropic response to GIP co-infusion” value in series [3] is given as “blocked a majority of the insulinotropic response”.

Turning to “hGIP(5–42) N^αAc K10[γEγE-C16] Arg18 [acyl GIPR antagonist]”, the “partial agonism at mGIPR” value in [4] is given as “did not exhibit any degree of partial agonism”. Further, the “cross-reactive antagonism to mouse glucagon receptor (GcgR)” value in series [5] is recorded as “did not demonstrate any cross-reactive antagonism”. Moreover, in series [6], the “partial agonism at hGIPR” value was “did not exhibit any degree of partial agonism”. Further, in series [7] (daily sc 300 nmol/kg or 1 μmol/kg for ten days, N = 8), the “change in body weight relative to vehicle controls” value is reported as “did not cause any measurable change in body weight”. In series [8], the aqueous solubility entry is given as “sufficient aqueous solubility”. In addition, the “cross-reactive antagonism to mouse GLP-1R” value in series [9] is on record as “did not demonstrate any cross-reactive antagonism”. Moreover, in [10], the hGIPR antagonism entry is listed as “potent antagonism”.

As to liraglutide [reference compound], the “body weight lowered by” value in series [7] (daily sc liraglutide 10 nmol/kg, Figure 5H) was found to be 10.9%.

The record behind these values is article PMC6358549 (Molecular Metabolism, 2018).
